“And” between values parts separate entries of the source, which are not always exact repeats. Identical values can stand only once. Non-standard residues stand in square brackets, D forms with d. Residues, ends and D or L forms follow the SMILES beside them. NMeR = CN[C@@H](CCCNC(=N)N)C(=O)O; NMeF = CN[C@@H](Cc1ccccc1)C(=O)O; Sar = CNCC(=O)O

Here are results for six compounds from ChEMBL document CHEMBL1121616, “Bradykinin analogues containing N alpha-methyl amino acids” (1980).

For assay [1], the species on record is Cavia porcellus. Nature of the assay: Compound was evaluated for mean percent change from control contractions of isolated guinea pig ilea produced by Acetylcholine (ACh) at a concentration of 10.0 ug/mL. In kind it is functional. In outline:
(§1)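 Isolated guinea pig ileum segments. Two control contractions to each agonist were elicited at regular 3- or 4-min intervals. Three sets of contractions were then elicited in the presence of the test compound, the first set used for equilibration. The mean of the last two treated sets was compared with the mean of the controls and expressed as percent change.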

For assay [2], the species on record is Cavia porcellus. Nature of the assay: Compound was evaluated for mean percent change from control contractions of isolated guinea pig ilea produced by Bradykinin (Brdkn) at a concentration of 0.01 ug/mL. The assay is classed as functional. In outline: as §1
The species named for assay [3] is Cavia porcellus. Nature of the assay: Compound was evaluated for mean percent change from control contractions of isolated guinea pig ilea produced by Bradykinin (Brdkn) at a concentration of 0.1 ug/mL. In kind it is functional. In outline:
as §1

The species entered for assay [4] is Cavia porcellus. Nature of the assay: Compound was evaluated for mean percent change from control contractions of isolated guinea pig ilea produced by Bradykinin (Brdkn) at a concentration of 1.0 ug/mL. The assay is classed as functional. The method, boiled down: as §1
The species entered for assay [5] is Cavia porcellus. Nature of the assay: Compound was evaluated for mean percent change from control contractions of isolated guinea pig ilea produced by Bradykinin (Brdkn) at a concentration of 10.0 ug/mL. In kind it is functional. The method, boiled down:
as §1

For assay [6], the species on record is Cavia porcellus. Nature of the assay: Compound was evaluated for mean percent change from control contractions of isolated guinea pig ilea produced by Acetylcholine (ACh) at a concentration of 0.01 ug/mL. In kind it is functional. The method, boiled down:
as §1

Assay [7] is filed under the species Cavia porcellus. Nature of the assay: Compound was evaluated for mean percent change from control contractions of isolated guinea pig ilea produced by Acetylcholine (ACh) at a concentration of 0.1 ug/mL. In kind it is functional. The method, boiled down:
as §1

The species named for assay [8] is Cavia porcellus. Nature of the assay: Compound was evaluated for mean percent change from control contractions of isolated guinea pig ilea produced by Acetylcholine (ACh) at a concentration of 1.0 ug/mL. In kind it is functional. The method, boiled down:
as §1

The species named for assay [9] is Cavia porcellus. Description: Compound was evaluated for muscle stimulating potency in isolated guinea pig ilea relative to bradykinin triacetate (1). The assay is classed as functional, Muscle tissue. The method, boiled down: (§2)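 Isolated guinea pig ileum segments were used in four-point parallel-line bioassays against bradykinin triacetate, with potency calculated on a weight basis. Doses were given at 4-min intervals in a randomized block design, and the bath was rinsed after peak contraction. Relative potency and fiducial limits were estimated from contraction magnitudes by Finney's method. Only assays without significant deviation from parallelism were accepted.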

The species entered for assay [10] is Cavia porcellus. Nature of the assay: Compound was evaluated for mean percent change from control contractions of isolated guinea pig ilea produced by Prostaglandin E2 (PGE2) at a concentration of 0.01 ug/mL. The assay is classed as functional. The method, boiled down:
as §1

Assay [11] is filed under the species Cavia porcellus. Description: Compound was evaluated for mean percent change from control contractions of isolated guinea pig ilea produced by Prostaglandin E2 (PGE2) at a concentration of 0.1 ug/mL. The assay is classed as functional. In outline:
as §1

The species entered for assay [12] is Cavia porcellus. Description: Compound was evaluated for mean percent change from control contractions of isolated guinea pig ilea produced by Prostaglandin E2 (PGE2) at a concentration of 10.0 ug/mL. The assay is classed as functional. The method, boiled down: as §1
For assay [13], the species on record is Cavia porcellus. Description: Compound was evaluated for mean percent change from control contractions of isolated guinea pig ilea produced by Acetylcholine (ACh) at a concentration of 10 ug/mL. In kind it is functional. In outline:
as §1

For assay [14], the species on record is Cavia porcellus. Nature of the assay: Compound was evaluated for mean percent change from control contractions of isolated guinea pig ilea produced by Acetylcholine (ACh) at a concentration of 1 ug/mL. The assay is classed as functional. In outline: as §1
The species entered for assay [15] is Cavia porcellus. Nature of the assay: Compound was evaluated for mean percent change from control contractions of isolated guinea pig ilea produced by Acetylcholine (ACh) at a concentration of 30 ug/mL. In kind it is functional. The method, boiled down: as §1
The species entered for assay [16] is Cavia porcellus. Description: Compound was evaluated for mean percent change from control contractions of isolated guinea pig ilea produced by Acetylcholine (ACh) at a concentration of 3 ug/mL. The assay is classed as functional. The method, boiled down:
as §1

For assay [17], the species on record is Cavia porcellus. Description: Compound was evaluated for mean percent change from control contractions of isolated guinea pig ilea produced by Bradykinin (Brdkn) at a concentration of 10 ug/mL. The assay is classed as functional. In outline:
as §1

For assay [18], the species on record is Cavia porcellus. Description: Compound was evaluated for mean percent change from control contractions of isolated guinea pig ilea produced by Bradykinin (Brdkn) at a concentration of 1 ug/mL. In kind it is functional. In outline:
as §1

For assay [19], the species on record is Cavia porcellus. Nature of the assay: Compound was evaluated for mean percent change from control contractions of isolated guinea pig ilea produced by Bradykinin (Brdkn) at a concentration of 30 ug/mL. In kind it is functional. The method, boiled down:
as §1

Assay [20] is filed under the species Cavia porcellus. Nature of the assay: Compound was evaluated for mean percent change from control contractions of isolated guinea pig ilea produced by Bradykinin (Brdkn) at a concentration of 3 ug/mL. The assay is classed as functional. In outline: as §1
For assay [21], the species on record is Cavia porcellus. Nature of the assay: Compound was evaluated for mean percent change from control contractions of isolated guinea pig ilea produced by Prostaglandin E2 (PGE2) at a concentration of 10 ug/mL. The assay is classed as functional. In outline:
as §1

The species named for assay [22] is Cavia porcellus. Description: Compound was evaluated for mean percent change from control contractions of isolated guinea pig ilea produced by Prostaglandin E2 (PGE2) at a concentration of 1 ug/mL. In kind it is functional. In outline: as §1
The species entered for assay [23] is Cavia porcellus. Nature of the assay: Compound was evaluated for mean percent change from control contractions of isolated guinea pig ilea produced by Prostaglandin E2 (PGE2) at a concentration of 30 ug/mL. In kind it is functional. In outline: as §1
For assay [24], the species on record is Cavia porcellus. Description: Compound was evaluated for mean percent change from control contractions of isolated guinea pig ilea produced by Prostaglandin E2 (PGE2) at a concentration of 3 ug/mL. The assay is classed as functional. In outline: as §1
The species named for assay [25] is Cavia porcellus. Description: Compound was evaluated for muscle stimulating potency in isolated guinea pig ilea. The assay is classed as functional, Muscle tissue. In outline:
as §2

With `CN[C@@H](CCCN=C(N)N)C(=O)N1CCC[C@H]1C(=O)N1CCC[C@H]1C(=O)NCC(=O)N[C@@H](Cc1ccccc1)C(=O)N[C@@H](CO)C(=O)N1CCC[C@H]1C(=O)N[C@@H](Cc1ccccc1)C(=O)N[C@@H](CCCN=C(N)N)C(=O)O` (H-[NMeR]PPGFSPFR-OH), the Change in the assay filed under Cavia porcellus [1] is reported as -97%; in the assay filed under Cavia porcellus [2], -88%; in the assay filed under Cavia porcellus [3], -100%; in the assay filed under Cavia porcellus [4], -100%; in the assay listed under Cavia porcellus [5] it was -100%; in the assay listed under Cavia porcellus [6], -29%. Besides, the Change in the assay listed under Cavia porcellus [7] was -67%; in the assay listed under Cavia porcellus [8] it was -100%; in the assay filed under Cavia porcellus [10] it was -28%; in the assay filed under Cavia porcellus [11], -88%; in the assay listed under Cavia porcellus [12] it was -95% and -83%. In the assay filed under Cavia porcellus [9], this compound came in with a Potency of 0.61.

Take `CN(CC(=O)N[C@@H](Cc1ccccc1)C(=O)N[C@@H](CO)C(=O)N1CCC[C@H]1C(=O)N[C@@H](Cc1ccccc1)C(=O)N[C@@H](CCCN=C(N)N)C(=O)O)C(=O)[C@@H]1CCCN1C(=O)[C@@H]1CCCN1C(=O)[C@@H](N)CCCN=C(N)N` (H-RPP[Sar]FSPFR-OH): the Change in the assay listed under Cavia porcellus [13] is recorded as -58%; in the assay listed under Cavia porcellus [14] it was -32%; in the assay filed under Cavia porcellus [15], -70%; in the assay filed under Cavia porcellus [16], -9%; in the assay filed under Cavia porcellus [17] it was -25%; in the assay listed under Cavia porcellus [18], 5%. In addition, the Change in the assay filed under Cavia porcellus [19] is given as -40%; in the assay listed under Cavia porcellus [20] it was 21%; in the assay filed under Cavia porcellus [21] it was -85%; in the assay listed under Cavia porcellus [22], -20%; in the assay listed under Cavia porcellus [23], -69%; in the assay listed under Cavia porcellus [24], -27%. Further, in the assay listed under Cavia porcellus [9], the Potency amounted to 0.0039.

`N=C(N)NCCC[C@H](NC(=O)[C@H](Cc1ccccc1)NC(=O)[C@@H]1CCCN1C(=O)[C@H](CO)NC(=O)[C@H](Cc1ccccc1)NC(=O)CNC(=O)[C@@H]1CCCN1C(=O)[C@@H]1CCCN1C(=O)[C@@H](N)CCCNC(=N)N)C(=O)O` [BRADYKININ] (H-RPPGFSPFR-OH): in the assay filed under Cavia porcellus [25], the Potency came out at 1.

Consider `CN(C(=O)[C@H](Cc1ccccc1)NC(=O)[C@@H]1CCCN1C(=O)[C@H](CO)NC(=O)[C@H](Cc1ccccc1)NC(=O)CNC(=O)[C@@H]1CCCN1C(=O)[C@@H]1CCCN1C(=O)[C@@H](N)CCCN=C(N)N)[C@@H](CCCN=C(N)N)C(=O)O`, for which the Change is -28% in the assay filed under Cavia porcellus [13], -64% in the assay listed under Cavia porcellus [17] and 7% in the assay listed under Cavia porcellus [21]. The same compound displayed a Potency in the assay listed under Cavia porcellus [9] of 0.0046.

`CN(C(=O)CNC(=O)[C@@H]1CCCN1C(=O)[C@@H]1CCCN1C(=O)[C@@H](N)CCCN=C(N)N)[C@@H](Cc1ccccc1)C(=O)N[C@@H](CO)C(=O)N1CCC[C@H]1C(=O)N[C@@H](Cc1ccccc1)C(=O)N[C@@H](CCCN=C(N)N)C(=O)O` (H-RPPG[NMeF]SPFR-OH): the Change was -31% in the assay listed under Cavia porcellus [13], -32% in the assay filed under Cavia porcellus [17] and 1% in the assay filed under Cavia porcellus [21]. In the assay listed under Cavia porcellus [9], this compound had a Potency of 0.01.

Regarding `CN(C(=O)[C@@H]1CCCN1C(=O)[C@H](CO)NC(=O)[C@H](Cc1ccccc1)NC(=O)CNC(=O)[C@@H]1CCCN1C(=O)[C@@H]1CCCN1C(=O)[C@@H](N)CCCN=C(N)N)[C@@H](Cc1ccccc1)C(=O)N[C@@H](CCCN=C(N)N)C(=O)O` (H-RPPGFSP[NMeF]R-OH), the Change in the assay filed under Cavia porcellus [13] was -75%; in the assay filed under Cavia porcellus [14], -6%; in the assay filed under Cavia porcellus [16], -41%; in the assay listed under Cavia porcellus [17], -97%; in the assay listed under Cavia porcellus [18], -27%; in the assay filed under Cavia porcellus [20], -81%. Further, the Change in the assay listed under Cavia porcellus [21] was -88%; in the assay listed under Cavia porcellus [22], -17%; in the assay listed under Cavia porcellus [24], -60%. The Potency in the assay listed under Cavia porcellus [9] was 0.015.
